# Reference: ChEMBL document CHEMBL1799983, “Anti-inflammatory and cytotoxic neoflavonoids and benzofurans from Pterocarpus santalinus” (J Nat Prod, 2011)
# Tests used:
# MDA-MB-231 = experiment: Cytotoxicity against human MDA-MB-231 cells by MTT assay; assay type: functional, cell-based
# Method in brief: (§1)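 Fractions and isolates were screened against the cancer cell lines by a colorimetric MTT assay run to an established protocol, with doxorubicin as the positive control.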
# [1] = Antiinflammatory activity in human neutrophils assessed as inhibition of FMLP/CB-induced elastase release; assay type: functional, cell-based; settings: Neutrophil
# Method in brief: (§2)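 IC50 (concentration giving 50% inhibition) in human neutrophils, reported as mean ± SEM, n = 3–5. LY294002, a phosphatidylinositol-3-kinase inhibitor, served as the positive control for both superoxide anion generation and elastase release.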
# [2] = Cytotoxicity against human Hep3B cells by MTT assay; assay type: functional, cell-based, Hep 3B2; method in brief: as §1
# [3] = Antiinflammatory activity in human neutrophils assessed as inhibition of FMLP/CB-induced superoxide anion generation; assay type: functional, cell-based; settings: Neutrophil; method in brief: as §2
# HepG2 = experiment: Cytotoxicity against human HepG2 cells by MTT assay; assay type: functional, cell-based; method in brief: as §1
# [4] = Antiinflammatory activity in human neutrophils assessed as inhibition of FMLP/CB-induced elastase release at 10 ug/ml; assay type: functional, Neutrophil; settings: for inhibition at 10 µg/mL: Homo sapiens, Neutrophil
# Method in brief: (§3)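 Percentage inhibition in human neutrophils, measured at 10 μg/mL test concentration and reported as mean ± SEM (n = 3–5). Significance was tested against the control value at p < 0.05, 0.01 and 0.001. LY294002 was the positive control.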
# [5] = Antiinflammatory activity in human neutrophils assessed as inhibition of FMLP/CB-induced superoxide anion generation at 10 ug/ml; assay type: functional, Neutrophil; method in brief: as §3
# A549 = experiment: Cytotoxicity against human A549 cells by MTT assay; assay type: functional, cell-based; method in brief: as §1
# Ca9-22 = experiment: Cytotoxicity against human Ca9-22 cells by MTT assay; assay type: functional, cell-based; method in brief: as §1
# MCF7 = experiment: Cytotoxicity against human MCF7 cells by MTT assay; assay type: functional, cell-based; method in brief: as §1
# Neutrophil = experiment: Ratio of LY294002 IC50 to compound IC50 for FMLP/CB-induced elastase release in human neutrophils; assay type: functional
# [6] = Homo sapiens, MDA-MB-231, read-out: IC50
# [7] = Homo sapiens, Hep3B, read-out: IC50
# [8] = Homo sapiens, HepG2, read-out: IC50
# [9] = Homo sapiens, A549, read-out: IC50
# [10] = Homo sapiens, Ca9-22, read-out: IC50
# [11] = Homo sapiens, MCF7, read-out: IC50
Compound,IC50 (MDA-MB-231; [6]),IC50 [1],"IC50 [2, 7]",IC50 [3],IC50 (HepG2; [8]),IC50 (A549; [9]),IC50 (Ca9-22; [10]),IC50 (MCF7; [11]),also measured
C=C[C@H](C1=CC(=O)C(OC)=CC1=O)c1ccc(OC)c(O)c1,3.34 µg/mL,1.44 µg/mL,2.39 µg/mL,0.47 µg/mL,,,,,
"C=C[C@H](C1=CC(O)(CC(C)=O)C(OC)=CC1=O)c1ccc(OC)c(O)c1 (single isomer, unassigned) [PTEROLINUS HB]",2.85 µg/mL,,,,3.65 µg/mL,,,,"inhibition (INH) [4]: 19.53%; inhibition at 10 µg/mL ([5]; Homo sapiens, Neutrophil): 29.4%"
"C=C[C@H](C1=CC(O)(CC(C)=O)C(OC)=CC1=O)c1ccc(OC)c(O)c1 (single isomer, unassigned; epimer 2) [PTEROLINUS HB]",,,,,,3.97 µg/mL,,,inhibition (INH) [4]: 2.84%; inhibition (INH) [5]: 34.15%
COc1ccc(-c2oc3cc(OC)c(O)cc3c2C)cc1O [DEHYDROMELANOXIN],,3.69 µg/mL,,0.73 µg/mL,,,,,IC50 (MDA-MB-231; mda-mb-231): Not Active; IC50 (HepG2; hepg2): Not Active; IC50 ([2]; hep 3b2): Not Active; IC50 (Ca9-22; ca9-22): Not Active; IC50 (A549; a549): Not Active; IC50 (MCF7; mcf7): Not Active
O=c1cc(N2CCOCC2)oc2c(-c3ccccc3)cccc12 [LY-294002],,1.99 µg/mL,,1.18 µg/mL,,,,,
COc1ccc(-c2cc(=O)oc3cc(OC)c(O)cc23)cc1O [MELANNEIN],> 17.1 µg/mL,,> 17.1 µg/mL,3.18 µg/mL,> 17.1 µg/mL,> 17.1 µg/mL,> 17.1 µg/mL,> 17.1 µg/mL,inhibition at 10 µg/mL [4]: -1.53%
COc1ccc([C@H]2Oc3cc(OC)c(O)cc3[C@@H]2C)cc1O [MELANOXIN],7.7 µg/mL,,7.7 µg/mL,0.69 µg/mL,7.7 µg/mL,7.7 µg/mL,7.7 µg/mL,7.7 µg/mL,inhibition at 10 µg/mL [4]: 33.3%
COc1ccc(C(=O)c2cc(O)c(OC)cc2O)cc1O [MELANOXOIN],,3.62 µg/mL,,,,,0.46 µg/mL,,
COc1ccc(-c2c(C)oc3cc(OC)c(O)cc23)cc1O [PTEROLINUS A],,2.54 µg/mL,,0.33 µg/mL,,,,,IC50 (MDA-MB-231; mda-mb-231): Not Active; IC50 (HepG2; hepg2): Not Active; IC50 ([2]; hep 3b2): Not Active; IC50 (Ca9-22; ca9-22): Not Active; IC50 (A549; a549): Not Active; IC50 (MCF7; mcf7): Not Active
COc1cc2oc(-c3ccc(O)cc3)c(C)c2cc1O [PTEROLINUS B],,47.8 µg/mL,,0.19 µg/mL,,2.34 µg/mL,,1.74 µg/mL,
COc1ccc([C@H]2Oc3cc(OC)c(OC)cc3[C@@H]2C)cc1O [PTEROLINUS C],> 19.4 µg/mL,,> 19.4 µg/mL,2.28 µg/mL,> 19.4 µg/mL,> 19.4 µg/mL,> 19.4 µg/mL,> 19.4 µg/mL,inhibition at 10 µg/mL [4]: 9.73%
COC1=CC(=O)C2(C(C)C(O)c3ccc(OC)c(O)c3)OC2C1=O (stereo not drawn) [PTEROLINUS D],4.89 µg/mL,1.06 µg/mL,2.08 µg/mL,0.29 µg/mL,4.33 µg/mL,,,3.31 µg/mL,Ratio IC50 (Neutrophil): 1.9
COC1=CC(=O)C([C@@H](C)[C@@H](O)c2ccc(OC)c(O)c2)=CC1=O [PTEROLINUS E],6.96 µg/mL,2.13 µg/mL,6.96 µg/mL,,6.96 µg/mL,6.96 µg/mL,6.96 µg/mL,6.96 µg/mL,
C=C[C@@H](c1ccc(OC)c(O)c1)c1cc(O)c(C(=O)OC)cc1O [PTEROLINUS F],11.1 µg/mL,3.22 µg/mL,11.1 µg/mL,,11.1 µg/mL,11.1 µg/mL,11.1 µg/mL,11.1 µg/mL,
COc1cc(C2CCOc3cc(OC)c(O)cc32)ccc1O (stereo not drawn) [PTEROLINUS J],> 17.1 µg/mL,,> 17.1 µg/mL,2.1 µg/mL,> 17.1 µg/mL,> 17.1 µg/mL,> 17.1 µg/mL,> 17.1 µg/mL,inhibition at 10 µg/mL [4]: 16.6%
